From ChEMBL document CHEMBL1145421, “Discovery of novel antitumor antimitotic agents that also reverse tumor resistance” (J Med Chem, 2007)

Assays:
MCF7 [1] = experiment: Cytotoxicity against human MCF7 cells after 48 hrs by SRB binding assay; format: functional, cell-based; details: MCF7, 48 h
In short: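 Drug-sensitive MCF-7 cells seeded at ~15% confluency and allowed 24 h recovery. Exposed 48 h to graded concentrations. Survival measured by SRB binding as % decrease versus ethanol-vehicle controls, mean of triplicate wells.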

[2] = Cytotoxicity against MRP1 overexpressing human MCF7/VP cells after 48 hrs by SRB binding assay; format: functional, cell-based
In short: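 MCF-7/VP (MRP1-expressing, Pgp-negative) cells seeded at ~15% confluency and allowed 24 h to attach. Exposed 48 h to graded concentrations without vincristine. Survival measured by SRB binding versus ethanol controls.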

[3] = Cytotoxicity against human T24 cells after 48 hrs by SRB binding assay; format: cell-based; details: T-24, 48 h
[4] = Cytotoxicity against Pgp overexpressing human NCI/ADR cells after 48 hrs by SRB binding assay; format: functional, cell-based; details: NCI/ADR-RES
In short: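 NCI/ADR (Pgp-overexpressing) cells seeded at ~15% confluency and allowed 24 h to attach. Exposed 48 h to graded concentrations, as solubility allowed, without vinblastine. Survival measured by sulforhodamine B binding as % decrease in SRB binding versus ethanol-vehicle controls, mean of three wells per condition.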

MCF7 [5] = experiment: Growth inhibition of Pgp deficient MCF7 cells expressing MRP1; format: functional, cell-based; details: Homo sapiens
In short: (§1)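 NCI/ADR (Pgp-overexpressing) or MCF-7/VP (MRP1-expressing, Pgp-negative) cells were seeded at about 15% confluency and allowed to attach for 24 h. They were then exposed for 48 h to varying compound concentrations, limited by solubility, without added vinca drug. Survival was read by sulforhodamine B binding against ethanol solvent controls. Each value is the mean of three equally treated wells.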

[6] = Growth inhibition of NCI/ADR cells expressing Pgp/MRP1; format: functional, cell-based; details: Homo sapiens, NCI/ADR-RES; in short: as §1
[7] = Growth inhibition of Pgp deficient MCF7/VP cells expressing MRP1; format: functional, cell-based; details: Homo sapiens; in short: as §1

Work on `COc1cccc(CCc2cn(Cc3ccccc3)c3nc(N)nc(C)c23)c1` yielded an IC50 (MCF7 [1]) of 8 µM, an IC50 [2] of 22 µM and an IC50 [3] of 25 µM. For the same molecule, the IC50 [4] was 5.7 µM.

With `CC[C@]1(O)C[C@H]2CN(CCc3c([nH]c4ccccc34)[C@@](C(=O)OC)(c3cc4c(cc3OC)N(C=O)[C@H]3[C@@](O)(C(=O)OC)[C@H](OC(C)=O)[C@]5(CC)C=CCN6CC[C@]43[C@@H]65)C2)C1` [VINCRISTINE] the IC50 (MCF7 [5]) was 0.0006 µM, the IC50 [6] was 0.1 µM and the IC50 [7] was 0.0093 µM.
